Reference: paper PMC2193291 (The Journal of Experimental Medicine, 2000)
Where two headings read alike, the source gives them in different places.

Columns and labels:
[1] = molecular target: T1, Human Vav C1 ZiF domain (Homo sapiens, UniProt P15498); assay: Retinol binding by trp fluorescence quench, Gst fusion protein
T1 sequence (P15498 with tags, fused parts or gaps): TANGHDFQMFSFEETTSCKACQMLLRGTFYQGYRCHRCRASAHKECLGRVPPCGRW
Procedure, shortened: (§1)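 Gst-ZiF fusions expressed in E. coli BL21/DE3 and purified on glutathione-agarose to >90%. Constructs: Drosophila C1A aa 40–101; C1B aa 105–261 plus trp 262; Vav aa 464–518 plus trp 519. Protein at 250 nM in helium-degassed PBS, titrated stepwise with all-trans retinol from a methanol stock. Trp emission 330 nm (excitation 280 nm), corrected for inner filtering. Kd from nonlinear fit over at least four independent measurements.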

[2] = system: cRaf/MAPK (ERK1 and 2 phosphorylation); assay: Oxidative; type: cell-based; conditions: 3T3 cells, 2 μM retinol
[3] = molecular target: PKCα (Mus musculus, UniProt P20444); assay: PKCα immunoprecipitation/kinase assay of H2O2-activated 3T3 cells; type: cell-based
Procedure, shortened: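 3T3 cells retinol-depleted, some repleted 12 h with 2 μM retinol, then activated 10 min with graded H2O2 doses without staurosporine. Detergent lysates immunoprecipitated with PKCα antibody. Kinase activity measured in washed immunoprecipitates with H1 histone as substrate. Normalized data from six independent H2O2 titrations.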

[4] = molecular target: T2, S. cerevisiae PKC C1A ZiF domain (Saccharomyces cerevisiae, UniProt P24583); assay: Retinol binding by trp fluorescence quench, Gst fusion protein
T2 sequence (P24583 414-461 limits assumed): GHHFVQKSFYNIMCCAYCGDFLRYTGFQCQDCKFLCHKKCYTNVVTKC

[5] = molecular target: Human cRaf-1 C1 ZiF domain (Homo sapiens, UniProt P04049); assay: Retinoid binding by quenching of intrinsic protein
[6] = molecular target: Drosophila PKC C1B ZiF domain (Drosophila melanogaster, UniProt P05130); assay: Retinol binding by trp fluorescence quench, Gst fusion protein
Procedure, shortened: as §1

[7] = molecular target: Human PKCδ C1B ZiF domain (Homo sapiens, UniProt Q05655); assay: Retinol binding by trp fluorescence quench, Gst fusion protein
Human PKCδ C1B ZiF domain, sequence (Q05655 231-280): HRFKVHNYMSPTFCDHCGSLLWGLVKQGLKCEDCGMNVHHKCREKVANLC

[8] = molecular target: Human PKCα C1A ZiF domain (Homo sapiens, UniProt P17252); assay: Retinol binding by trp fluorescence quench, Gst fusion protein
Procedure, shortened: as §1

[9] = molecular target: T3, S. cerevisiae PKC C1B ZiF domain (Saccharomyces cerevisiae, UniProt P24583); assay: as above
T3 sequence (P24583 481-531 limits assumed): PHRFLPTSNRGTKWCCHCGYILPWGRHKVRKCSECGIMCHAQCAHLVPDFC
Procedure, shortened: as §1

[10] = molecular target: Human PKCα C1B ZiF domain (Homo sapiens, UniProt P17252); assay: as above
Procedure, shortened: as §1

[11] = molecular target: Drosophila PKC C1A ZiF domain (Drosophila melanogaster, UniProt P05130); assay: as above
Procedure, shortened: as §1

[12] = molecular target: cRaf (Homo sapiens, UniProt P04049); type: cell-based
cRaf, sequence (P04049 whole entry): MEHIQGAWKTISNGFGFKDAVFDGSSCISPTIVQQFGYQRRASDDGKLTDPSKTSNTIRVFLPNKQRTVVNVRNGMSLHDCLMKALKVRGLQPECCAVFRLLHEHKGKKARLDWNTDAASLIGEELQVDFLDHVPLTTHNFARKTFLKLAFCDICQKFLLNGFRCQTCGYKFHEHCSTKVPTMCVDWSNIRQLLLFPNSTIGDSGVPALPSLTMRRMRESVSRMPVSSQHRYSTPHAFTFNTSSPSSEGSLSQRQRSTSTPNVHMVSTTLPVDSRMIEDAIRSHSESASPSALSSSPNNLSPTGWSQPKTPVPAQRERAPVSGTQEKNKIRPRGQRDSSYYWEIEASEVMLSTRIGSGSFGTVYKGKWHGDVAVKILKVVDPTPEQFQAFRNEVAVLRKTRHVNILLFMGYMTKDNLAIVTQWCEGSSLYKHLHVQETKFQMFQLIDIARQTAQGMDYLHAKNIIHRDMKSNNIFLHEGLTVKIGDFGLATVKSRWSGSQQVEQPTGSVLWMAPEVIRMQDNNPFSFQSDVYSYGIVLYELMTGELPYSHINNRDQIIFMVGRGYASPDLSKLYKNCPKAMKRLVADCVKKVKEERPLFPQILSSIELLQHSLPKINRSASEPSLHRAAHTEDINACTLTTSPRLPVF
Procedure, shortened: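 COS-7 cells transfected with Flag-cRaf by calcium phosphate, kept 2 d in serum-free phenol-red-free DME, then given retinoids and/or scavengers (100 mM sodium azide, 1 mM N-acetylcysteine). UVB-irradiated at 400 μw/cm2 and incubated at 37°C for set times. Flag-Raf pulled down with anti-Flag M2 and washed in 0.5 M NaCl. Kinase reaction: 200 ng His-MEK(K97M), 60 μM ATP plus [γ-32P]ATP, 20 min, 30°C.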

[13] = molecular target: T4, Human PKCμ C1A ZiF domain (Homo sapiens, UniProt Q15139); assay: Retinol binding by trp fluorescence quench, Gst fusion protein
T4 sequence (Q15139 146-196 limits assumed): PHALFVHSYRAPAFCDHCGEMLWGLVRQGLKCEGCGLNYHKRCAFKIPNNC
Procedure, shortened: as §1

[14] = molecular target: Gst-Raf ZiF (human cRaf-1 ZiF domain) (Homo sapiens, UniProt P04049); assay: Retinol binding by fluorescence resonance energy transfer
[15] = system: MAPK (phospho-ERK); assay: Peroxide activation of endogenous MAPK in Jurkat cells, phospho-ERK Western blot; type: cell-based; conditions: 100 μM H2O2, different concentrations of retinol
Procedure, shortened: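 Jurkat cells grown serum-free and retinol-free, then given varying retinol concentrations. Activated 15 min later for 10 min with 100 μM H2O2. Endogenous MAPK activity read as phospho-ERK on Western blots.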

[16] = molecular target: T5, Human PKCμ C1B ZiF domain (Homo sapiens, UniProt Q15139); assay: Retinol binding by trp fluorescence quench, Gst fusion protein
T5 sequence (Q15139 270-320 limits assumed): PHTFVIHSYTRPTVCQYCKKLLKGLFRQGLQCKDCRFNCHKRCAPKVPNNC
Procedure, shortened: as §1

[17] = molecular target: Human PKCδ C1A ZiF domain (Homo sapiens, UniProt Q05655); assay: as above
Human PKCδ C1A ZiF domain, sequence (Q05655 159-209): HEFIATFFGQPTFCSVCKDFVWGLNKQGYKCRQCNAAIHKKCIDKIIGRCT
Procedure, shortened: as §1

[18] = molecular target: T6, Human PKCζ C1 ZiF domain (Homo sapiens, UniProt Q05513); assay: Retinol binding by trp fluorescence quench, Gst fusion protein
T6 sequence (Q05513 130-180 limits assumed): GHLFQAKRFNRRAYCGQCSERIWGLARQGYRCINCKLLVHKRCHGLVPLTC

Q: With CC1=C(/C=C/C(C)=C/C=C/C(C)=C/CO)C(C)(C)CCC1 [retinol, all-trans retinol] as the molecule, how does the Kd [1] read?
A: > 0.5 µM

Q: And the “MAPK activity in retinol-repleted compared with retinol-deficient cultures” value ([2]; 300 μM H2O2, peak at 10–15 min, phosphorylated p42)?
A: two- to threefold higher

Q: And the “MAPK activation by 5% FBS, retinol-sufficient vs retinol-deficient cultures” value ([2]; 5% FBS)?
A: no differences

Q: What about the “Activation of PKC by phorbol ester” value ([3]; 150 nM phorbol ester) of the same molecule?
A: not significantly enhanced

Q: And the “Increase of PKCα kinase activity at maximum stimulation over unstimulated cells” value ([3]; 3T3 cells, 200 μM H2O2, in the presence of 2 μM retinol, 6 experiments)?
A: 20 fold

Q: And the “Optimum dose for enhancement of PKCα activation” value ([3]; data not shown)?
A: 1 µM

Q: What about the “Overall retinol enhancement effect on PKCα kinase activity” value ([3]; presence vs absence of retinol, 200 μM H2O2) of the same molecule?
A: 3 fold

Q: And the “Intrinsic PKC activation by retinol alone” value ([3]; without H2O2)?
A: no intrinsic PKC activation

Q: What about the Kd [4] of the same molecule?
A: 0.0179 ± 0.0051 µM

Q: And the Kd ([5]; Binding constant, cRaf-1 amino acids 136–195, trp fluorescence quench, ± SE)?
A: 0.022 ± 0.0035 µM

Q: And the Kd [6]?
A: > 0.5 µM

Q: What about the Kd [7] of the same molecule?
A: 0.0673 ± 0.0013 µM

Q: And the Kd [8]?
A: 0.0207 ± 0.004 µM

Q: What about the Kd [9] of the same molecule?
A: > 0.5 µM

Q: And the Kd [10]?
A: > 0.5 µM

Q: What about the Kd [11] of the same molecule?
A: 0.0185 ± 0.0037 µM

Q: What about the “Augmentation of UVB-induced Raf kinase activity” value ([12]; COS cells replenished with 2 μM retinol, UVB) of the same molecule?
A: 2.2 ± 0.4 fold

Q: What about the Kd [13] of the same molecule?
A: 0.0181 ± 0.008 µM

Q: And the Kd [14]?
A: 0.0258 µM

Q: And the FRET signal ([14]; truncated Gst-Raf Zif136–186 lacking trp 187)?
A: did not elicit a FRET signal

Q: And the “Enhancement of MAPK activation by peroxide” value [15]?
A: dose-dependent enhancement

Q: What about the Kd [16] of the same molecule?
A: 0.0173 ± 0.004 µM

Q: And the Kd [17]?
A: 0.0952 ± 0.0013 µM

Q: And the Kd [18]?
A: 0.0341 ± 0.0067 µM

Q: With [N-]=[N+]=[N-].[Na+] [sodium azide] as the molecule, how does the “Effect on UVB-induced Raf activation” value ([12]; sodium azide 100 mM) read?
A: abolished the Raf activation

Q: With CC(C=CC=C(C)C(O)CO)=CC=C1C(C)=CCCC1(C)C (stereo not shown) [14HRR, 14-hydroxy-retro-retinol] as the molecule, how does the “Binding to native Gst-Raf4–256 (fluorescence quenching)” value ([5]; 1-μM protein solution, native protein) read?
A: saturable binding

Q: For CC(=O)N[C@@H](CS)C(=O)O [N-acetylcysteine], which “Effect on UVB-induced Raf activation” value ([12]; N-acetylcysteine 1 mM) is on record?
A: abolished the Raf activation

Q: Which “Effect on UVB-induced Raf activity” value ([12]; addition of deuterated water) does the source give for [2H]O[2H] [deuterated water] here?
A: distinct, though moderate, enhancement
